From ChEMBL document CHEMBL1124387, “Cardiotonic agents. 9. Synthesis and biological evaluation of a series of (E)-4,5-dihydro-6-[2-[4-(1H-imidazol-1-yl)phenyl]ethenyl]-3 (2H)-pyridazinones: a novel class of compounds with positive inotropic, antithrombotic, and vasodilatory activities for the treatment of congestive heart failure” (J Med Chem, 1989)
“And” between values parts separate entries of the source, which are not always exact repeats. Equal entries are not always repeated.

Assays:
[1] = species on record: Canis familiaris; assay: 50% increase in myocardial contractility (dP/dT max) in dogs; type: functional, Canis lupus familiaris, Myocardium
In short: (§1)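 Acutely instrumented anesthetized dogs (n = 6), 30-min control period. Compound in 0.9% saline, or dilute HCl diluted with saline, at 0.1 mL/kg iv over 1 min. At least four ascending half-log doses, 10 min apart, one compound per animal. Recorded: LV dP/dtmax, heart rate, aortic pressure and forelimb resistance. Values are maximum response from control average ± SEM.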

[2] = test system: Canis familiaris; assay: Hemodynamic activity in anesthetized dog as percent change from baseline (2271 mmHg/s) in left ventricular myocardial activity at 0.1 mg/kg administered intravenously; type: functional, Canis lupus familiaris, Heart left ventricle; settings: route intravenous
[3] = test system: Canis familiaris; assay: Hemodynamic activity in anesthetized dog as percent change from baseline (2271 mmHg/s) in left ventricular myocardial activity at 0.3 mg/kg administered intravenously; type: functional, Canis lupus familiaris, Heart left ventricle; settings: route intravenous
[4] = test system: Canis familiaris; assay: Hemodynamic activity in anesthetized dog as percent change from baseline (2271 mmHg/s) in left ventricular myocardial activity at 1 mg/kg administered intravenously; type: functional, Canis lupus familiaris, Heart left ventricle; settings: route intravenous
[5] = test system: Canis familiaris; assay: Hemodynamic activity in anesthetized dog as percent change in left ventricular myocardial activity from baseline (2271 mmHg/s) at 0.01 mg/kg administered intravenously; type: functional, Canis lupus familiaris, Heart left ventricle; settings: route intravenous; in short: as §1
[6] = test system: Canis familiaris; assay: Hemodynamic activity in anesthetized dog as percent change in left ventricular myocardial activity from baseline (2271 mmHg/s) at 0.03 mg/kg administered intravenously; type: functional, Canis lupus familiaris, Heart left ventricle; settings: route intravenous; in short: as §1
[7] = species on record: Homo sapiens; assay: In vitro inhibition of ADP stimulated platelet aggregation in human thrombocyte enriched plasma; type: functional
In short: (§2)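 Human platelet-rich plasma from aspirin/NSAID-free donors, adjusted to 250 000 platelets/μL with platelet-poor plasma. Drug in DMSO/saline (1% DMSO final) was added before ADP or collagen, with doses set by titration. Read-out was aggregation extent (ADP, curve height) or rate (collagen, major slope) as % of saline control.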

[8] = species on record: Homo sapiens; assay: In vitro inhibition of collagen stimulated platelet aggregation in human thrombocyte enriched plasma; type: functional; in short: as §2
[9] = species on record: Homo sapiens; assay: In vitro inhibition of ADP stimulated platelet aggregation in human whole blood; type: functional
In short: (§3)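 Human whole blood from aspirin/NSAID-free fasted donors, read by impedance aggregometry 5 min after adding ADP or collagen. Aggregation expressed as % of control (2-6 replicates), plotted against log drug concentration; IC50 obtained by extrapolation.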

[10] = species on record: Homo sapiens; assay: In vitro inhibition of collagen stimulated platelet aggregation in human whole blood; type: functional; in short: as §3
[11] = Partition coefficient (logP); type: physicochemical; settings: octanol/water
[12] = test system: Canis familiaris; assay: Decrease in thrombus weight in anesthetized dog coronary artery; type: functional, Canis lupus familiaris
In short: (§4)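 Pentobarbital-anesthetized (32 mg/kg iv), ventilated dogs, allowed 30 min to stabilize. Continuous infusion of compound (1.0, 3.0 or 10.0 μg/kg/min) or saline began 15 min before 50 μA current was applied to an intraluminal electrode in the circumflex coronary artery. After 60 min of stimulation the animals were euthanized and the thrombus dissected and weighed. One treatment per animal.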

[13] = test system: Canis familiaris; assay: (§5) Percentage increase in left ventricular contractility in anesthetized dog; type: functional, Canis lupus familiaris, Heart left ventricle
[14] = test system: Canis familiaris; assay: as §5; type: functional, Canis lupus familiaris, Heart left ventricle; remark: listed apart in the source
[15] = species on record: Canis familiaris; assay: Weight of thrombus; type: functional, Canis lupus familiaris; in short: as §4
[16] = test system: Canis familiaris; assay: Hemodynamic activity in anesthetized dog as percent change in left ventricular myocardial activity from baseline (2271 mmHg/s) at 0.001 mg/kg administered intravenously; type: functional, Canis lupus familiaris, Heart left ventricle; settings: route intravenous; in short: as §1
[17] = test system: Canis familiaris; assay: Hemodynamic activity in anesthetized dog as percent change in left ventricular myocardial activity from baseline (2271 mmHg/s) at 0.003 mg/kg administered intravenously; type: functional, Canis lupus familiaris, Heart left ventricle; settings: route intravenous; in short: as §1
[18] = species on record: Canis familiaris; assay: Ratio of positive inotropic activity to peripheral Vasodilator activity in dogs; type: functional, Canis lupus familiaris
In short: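 Inotropic ED20 is the iv bolus dose giving a 20% rise in dP/dtmax in anesthetized dogs. Vasodilator ED20 is the bolus dose into the brachial cannula of a constant-flow perfused forelimb (pentobarbital 30 mg/kg iv then 3.0 mg/kg/h, heparinized) giving a 20% fall in perfusion pressure. Each ED20 was taken from its dose-response curve; the ratio is PI/PV.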

[19] = target: T1, Phosphodiesterase 3 (Homo sapiens, UniProt Q14432+Q13370); assay: Inhibition of Phosphodiesterase 3 from human platelets at 1E-7-1E-4M or 1.0E-6 to 1E-3 M
In short: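 Fraction III cAMP-PDE from guinea pig heart or human platelets. Substrate [3H]cyclic AMP 1.0 μM at 30°C, with hydrolysis held to ≤10-20% and kept linear over 30 min.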

[20] = Inhibition of phosphodiesterase 3 from guinea pig cardiac tissue at 1E-7-1E-4M or 1.0E-6 to 1E-3 M; design: species or system Cavia porcellus
In short: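 Fraction III cAMP-PDE from guinea pig heart or human platelets. Substrate [3H]cyclic AMP 1.0 μM at 30°C, with hydrolysis held to ≤10-20% and kept linear over 30 min. Compounds in DMSO, 2.5% final.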

[21] = test system: Canis familiaris; assay: Hemodynamic activity in anesthetized dog as percent change from baseline (2271 mmHg/s) in left ventricular myocardial activity at 3.1 mg/kg administered intravenously; type: functional, Canis lupus familiaris, Heart left ventricle; settings: route intravenous
In short: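 Anaesthetised dogs were given one compound each, in ascending half-log iv doses 10 min apart, typically four to six doses. Each dose was dissolved in 0.9% saline or dilute HCl (0.1 or 1.0 N), made up with saline, and given as 0.1 mL/kg over 1 min after a 30-min control period. The readout was LV dP/dt_max from a differentiator amplifier, reported as maximum % change from control average ± SEM.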

[22] = target: T1, Phosphodiesterase 3; assay: Inhibition of phosphodiesterase 3 from human platelets at 1E-7-1E-4M or 1.0E-6 to 1E-3 M

Row | IC50 [7] | IC50 [8] | IC50 [9] | IC50 [10] | logP [11] | SMILES | Dose [1] | Change [2] | also measured
1 |  |  |  |  |  | CC1CC(=O)N(C)N=C1/C=C/c1ccc(-n2ccnc2)cc1 (configuration not stated) | 1 mg/kg |  | 
2 | 10000 nM | 100 nM | 9000 nM | 350 nM |  | Cc1[nH]c(=O)c(C#N)cc1-c1ccncc1 [MILRINONE] |  | 113% | Change [3]: 143%; Change [4]: 149%; Change [5]: 31%; Change [6]: 78%
3 | 30000 nM | 1500 nM |  |  |  | Cc1ncn(-c2ccc(/C=C/C3=NNC(=O)CC3C)cc2)c1C (configuration not stated) | 0.05 mg/kg |  | 
4 | 20000 nM | 3000 nM | 8000 nM | 17000 nM | 0.96 | O=C1CCC(c2ccc(-n3ccnc3)cc2)=NN1 [IMAZODAN] |  | 74% | Change [3]: 127%; Change [4]: 147%; Change [5]: 10%; Change [6]: 37%
5 | 4000 nM | 250 nM |  |  |  | CC(=O)Nc1ccc(/C=C/C2=NNC(=O)C(C)(C)C2)cc1 | 1 mg/kg |  | 
6 |  |  |  |  |  | O=C1CCC(CCc2ccc(-n3ccnc3)cc2)=NN1 | 1 mg/kg |  | 
7 | 350 nM | 150 nM | 10 nM | 400 nM | 1.4 | CC(Cl)C(=O)Nc1ccc(C2=NNC(=O)CC2C)cc1 (configuration not stated) [AMIPIZONE] |  |  | Inhibition [12]: 54% and 73% and 77%; Increase [13]: 3%; Increase [14]: 10% and 23%; Thrombus weight [15]: 8.3 mg and 4.8 mg and 4.1 mg
8 |  |  |  |  |  | CC1CC(=O)NN=C1/C=C/c1ccc(-n2cnc3ccccc32)cc1 (configuration not stated) | 0.09 mg/kg |  | 
9 |  |  |  |  |  | Cc1cc(O)nnc1/C=C/c1ccc(-n2ccnc2)cc1 | 0.2 mg/kg |  | 
10 |  |  |  |  |  | CCC(=O)Nc1ccc(/C=C/C2=NNC(=O)CC2C)cc1 (configuration not stated) | 0.2 mg/kg |  | 
11 | 4000 nM | 10 nM | 400 nM | 45000 nM | 1.29 | CC1CC(O)=NN=C1c1ccc(-n2ccnc2)cc1 (configuration not stated) [CI-930] |  | 149% | Change [5]: 51%; Change [6]: 124%; Change [16]: 11%; Change [17]: 25%
12 | 5000 nM | 450 nM | 1700 nM | 1000 nM | 2.47 | O=C1CCC(/C=C/c2ccc(-n3cnc4c3CCCC4)cc2)=NN1 | 0.1 mg/kg |  | 
13 | 120000 nM | 15000 nM |  |  |  | CSc1ccc(C(=O)c2[nH]c(=O)[nH]c2C)cc1 [ENOXIMONE] |  | 19% | Change [3]: 47%; Change [4]: 83%; Change [5]: 5%; Change [6]: 7%; Ratio [18]: 0.58
14 | 60000 nM | 15000 nM |  |  |  | CCc1[nH]c(=O)[nH]c1C(=O)c1ccncc1 [PIROXIMONE] |  | 41% | Change [3]: 93%; Change [4]: 144%; Change [5]: 8%; Change [6]: 16%
15 | 6000 nM | 600 nM |  |  | 3.1 | CC1CC(=O)NN=C1/C=C/c1ccc(-n2cnc3c2CCCC3)cc1 (configuration not stated) | 0.05 mg/kg |  | IC50 [19]: 18 nM; IC50 [20]: 100 nM
16 | 250000 nM | 15000 nM | 50000 nM | 500000 nM |  | Nc1cc(-c2ccncc2)c[nH]c1=O [INAMRINONE] |  | 9% | Change [3]: 32%; Change [4]: 85%; Change [21]: 165%
17 | 6000 nM | 200 nM |  |  | 1.21 | O=C1CCC(/C=C/c2ccc(-n3ccnc3)cc2)=NN1 | 0.02 mg/kg |  | IC50 [20]: 1100 nM; IC50 [22]: 400 nM
18 |  |  |  |  | 1.27 | CC(=O)Nc1ccc(/C=C/C2=NNC(=O)CC2C)cc1 (configuration not stated) | 0.02 mg/kg |  | IC50 [19]: 870 nM; IC50 [20]: 2800 nM
19 |  |  |  |  |  | CC1CC(=O)NN=C1/C=C/c1ccc(N)cc1 (configuration not stated) | 1 mg/kg |  | 

Row | SMILES | IC50 [7] | IC50 [8] | IC50 [9] | IC50 [10] | logP [11] | Dose [1] | Change [2] | also measured
20 | CC1CC(=O)NN=C1c1ccc(-n2cnc3c2CCCC3)cc1 (configuration not stated) [TETRAHYDROBENXIMIDAZOLE] | 4000 nM | 15 nM | 500 nM | 750 nM | 2.52 |  |  | IC50 [20]: 150 nM; IC50 [22]: 110 nM
